Results taken from ChEMBL document CHEMBL1150225, “Cytotoxic cholestane glycosides from the bulbs of Ornithogalum saundersiae” (J Nat Prod, 2001).

Tests used:
[1] = Cytotoxicity against human […] cells; format: functional
[2] = tested on: SW-620; experiment: Cytotoxicity against human SW620 cells; format: functional
[3] = Cytotoxicity against human Hs 578T cells; format: functional
[4] = tested on: UACC-257; experiment: Cytotoxicity against human UACC257 cells; format: functional
[5] = tested on: KM12; experiment: Cytotoxicity against human KM12 cells; format: functional
[6] = tested on: UO-31; experiment: Cytotoxicity against human UO31 cells; format: functional
[7] = tested on: LOX IMVI; experiment: Cytotoxicity against human LOXIMVI cells; format: functional
[8] = tested on: SF-539; experiment: Cytotoxicity against human SF539 cells; format: functional
[9] = tested on: CAKI-1; experiment: Cytotoxicity against human Caki1 cells; format: functional
[10] = tested on: K562; experiment: Cytotoxicity against human K562 cells; format: functional
[11] = tested on: DU-145; experiment: Cytotoxicity against human DU145 cells; format: functional
[12] = tested on: NCI-H460; experiment: Cytotoxicity against human NCI-H460 cells; format: functional
[13] = tested on: HOP-62; experiment: Cytotoxicity against human HOP62 cells; format: functional
[14] = tested on: U-251; experiment: Cytotoxicity against human U251 cells; format: functional
[15] = tested on: HL-60; experiment: Cytotoxicity against human HL60 cells after 72 hrs by MTT assay; format: functional, cell-based; conditions: HL-60, 72 h
Procedure, shortened: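 HL-60 leukemia cells kept in RPMI 1640 with 10% fetal bovine serum, L-glutamine, 100 units/mL penicillin and 100 μg/mL streptomycin. Cells at 3 × 10^4 cells/mL exposed continuously to compound for 72 h. Growth read by MTT reduction. IC50 (50% inhibition) calculated from each compound's dose–response curve.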

[16] = tested on: T47D; experiment: Cytotoxicity against human T47D cells; format: functional
[17] = tested on: MDA-MB-231; experiment: Cytotoxicity against human MDA-MB-231 cells; format: functional
[18] = tested on: M14; experiment: Cytotoxicity against human M14 cells; format: functional
[19] = tested on: SF-295; experiment: Cytotoxicity against human SF295 cells; format: functional
[20] = tested on: OVCAR-4; experiment: Cytotoxicity against human OVCAR4 cells; format: functional
[21] = tested on: NCI-H322M; experiment: Cytotoxicity against human NCI-H322M cells; format: functional
[22] = tested on: NCI-H23; experiment: Cytotoxicity against human NCI-H23 cells; format: functional
[23] = tested on: UACC-62; experiment: Cytotoxicity against human UACC62 cells; format: functional
[24] = tested on: SK-MEL-28; experiment: Cytotoxicity against human SK-MEL-28 cells; format: functional
[25] = tested on: Malme-3M; experiment: Cytotoxicity against human MALME-3M cells; format: functional
[26] = tested on: COLO 205; experiment: Cytotoxicity against human COLO205 cells; format: functional
[27] = tested on: A549; experiment: Cytotoxicity against human A549 cells; format: functional
[28] = tested on: HCC 2998; experiment: Cytotoxicity against human HCC2998 cells; format: functional
[29] = tested on: HCT-15; experiment: Cytotoxicity against human HCT15 cells; format: functional
[30] = tested on: SNB-19; experiment: Cytotoxicity against human SNB19 cells; format: functional
[31] = read-out: pLC50 (the source's name) (converted)

COc1ccc(C(=O)O[C@H]2[C@H](O[C@@H]3[C@@H](OC(C)=O)[C@H](O[C@H]4C[C@H]5[C@@H]6CC=C7C[C@@H](O)CC[C@]7(C)[C@H]6CC[C@]5(C)[C@@]4(O)[C@H](C)C(=O)CCC(C)C)OC[C@@H]3O)OC[C@@H](O)[C@@H]2O)cc1
CC50 [1, 31]: 2090 nM
TGI ([1]; read-out: pTGI (converted)): 0.219 nM
GI50 [2]: 0.129 nM
CC50 [2, 31]: 21.9 nM
TGI ([2]; read-out: pTGI (converted)): 0.549 nM
GI50 [3]: 0.0537 nM
CC50 [3, 31]: 2000 nM
TGI ([3]; read-out: pTGI (converted)): 0.741 nM
GI50 [4]: 0.933 nM
CC50 [4, 31]: 40.7 nM
TGI ([4]; read-out: pTGI (converted)): 1.29 nM
GI50 [5]: 0.407 nM
CC50 [5, 31]: 1100 nM
TGI ([5]; read-out: pTGI (converted)): 39.8 nM
GI50 [6]: 0.617 nM
CC50 [6, 31]: 30.2 nM
TGI ([6]; read-out: pTGI (converted)): 1.41 nM
GI50 [7]: 0.251 nM
CC50 [7, 31]: 91.2 nM
TGI ([7]; read-out: pTGI (converted)): 2.29 nM
GI50 [8]: 0.1 nM
CC50 [8, 31]: 182 nM
TGI ([8]; read-out: pTGI (converted)): 4.47 nM
GI50 [9]: 1.7 nM
CC50 [9, 31]: 871 nM
TGI ([9]; read-out: pTGI (converted)): 49 nM
GI50 [10]: 0.219 nM
CC50 [10, 31]: 10000 nM
TGI ([10]; read-out: pTGI (converted)): 14.1 nM
GI50 [11]: 3.71 nM
CC50 [11, 31]: 4270 nM
TGI ([11]; read-out: pTGI (converted)): 1510 nM
GI50 [12]: 0.159 nM
CC50 [12, 31]: 2190 nM
TGI ([12]; read-out: pTGI (converted)): 33.9 nM
GI50 [13]: 0.159 nM
CC50 [13, 31]: 129 nM
TGI ([13]; read-out: pTGI (converted)): 2 nM
GI50 [14]: 0.0257 nM
CC50 [14, 31]: 2510 nM
TGI ([14]; read-out: pTGI (converted)): 51.3 nM
GI50 [15]: 0.0347 nM
IC50 [15]: 0.25 nM
TGI ([15]; read-out: pTGI (converted)): 182 nM
GI50 [16]: 5.13 nM
CC50 [16, 31]: 7760 nM
TGI ([16]; read-out: pTGI (converted)): 1510 nM
GI50 [17]: 19.1 nM
CC50 [17, 31]: 5370 nM
TGI ([17]; read-out: pTGI (converted)): 1290 nM
GI50 [18]: 0.269 nM
CC50 [18, 31]: 51.3 nM
TGI ([18]; read-out: pTGI (converted)): 0.955 nM
GI50 [19]: 0.0479 nM
CC50 [19, 31]: 30.2 nM
TGI ([19]; read-out: pTGI (converted)): 2.29 nM
GI50 [20]: 3.63 nM
CC50 [20, 31]: 5750 nM
TGI ([20]; read-out: pTGI (converted)): 2190 nM
GI50 [21]: 26.9 nM
CC50 [21, 31]: 5010 nM
TGI ([21]; read-out: pTGI (converted)): 1290 nM
GI50 [22]: 0.363 nM
CC50 [22, 31]: 1290 nM
TGI ([22]; read-out: pTGI (converted)): 110 nM
GI50 [23]: 0.309 nM
CC50 [23, 31]: 3.63 nM
TGI ([23]; read-out: pTGI (converted)): 1.29 nM
GI50 [24]: 0.182 nM
CC50 [24, 31]: 25.7 nM
TGI ([24]; read-out: pTGI (converted)): 1.1 nM
GI50 [25]: 0.631 nM
CC50 [25, 31]: 2400 nM
TGI ([25]; read-out: pTGI (converted)): 2.29 nM
GI50 [26]: 1 nM
CC50 [26, 31]: 288 nM
TGI ([26]; read-out: pTGI (converted)): 1.58 nM
GI50 [27]: 0.457 nM
CC50 [27, 31]: 8130 nM
TGI ([27]; read-out: pTGI (converted)): 2090 nM
GI50 [28]: 30.2 nM
CC50 [28, 31]: 4370 nM
TGI ([28]; read-out: pTGI (converted)): 1910 nM
GI50 [29]: 11 nM
CC50 [29, 31]: 692 nM
TGI ([29]; read-out: pTGI (converted)): 95.5 nM
GI50 [30]: 12.9 nM
CC50 [30, 31]: 2880 nM
TGI ([30]; read-out: pTGI (converted)): 331 nM
